Data taken from ChEMBL document CHEMBL4152387, “Discovery of a Potent Grp94 Selective Inhibitor with Anti-Inflammatory Efficacy in a Mouse Model of Ulcerative Colitis” (J Med Chem, 2018).
pIC50, pKd: −log10 of the molar value. The source made the active and inactive calls. No cut-off for these calls is given here.

Experiments:
Canis lupus familiaris = species on record: Canis lupus familiaris; assay: Inhibition of FITC-geldanamycin binding to dog GST-tagged GRP94 N41 deletion mutant (69 to 337 residues) expressed in Escherichia coli BL21star (DE3) at 100 uM after 4 hrs by FP assay relative to control
[1] = Inhibition of FITC-geldanamycin binding to dog GST-tagged GRP94 N41 deletion mutant (69 to 337 residues) expressed in Escherichia coli BL21star (DE3) after 4 hrs by GM-FITC-based FP assay; design: species or system Canis lupus familiaris
[2] = target: T1, Heat shock protein HSP 90-alpha (Homo sapiens, UniProt P07900); assay: Inhibition of FITC-geldanamycin binding to human His-tagged HSP90alpha N-terminal domain (1 to 236 residues) expressed in Escherichia coli BL21star (DE3) at 100 uM after 4 hrs by FP assay relative to control
Summary of the method: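 Hsp90αN (15 nM final) with GM-FITC (6 nM final) and compound in HEPES/KCl/MgCl2 buffer pH 7.4 with NP40, DTT, BGG; 4 h at 4 °C in dark; FP at ex 485/em 535 nm; inhibition computed against GM-FITC-only and protein-plus-probe controls; n = 3.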

Heat shock protein HSP90 = Heat shock protein HSP90 (Homo sapiens, UniProt P07900+P08238); assay: Inhibition of FITC-geldanamycin binding to human His-tagged HSP90alpha N-terminal domain (1 to 236 residues) expressed in Escherichia coli BL21star (DE3) after 4 hrs by FP assay relative to control
[3] = target: T1, Heat shock protein HSP 90-alpha; assay: Inhibition of HSP90alpha in human PANC1 cells assessed as up-regulation of Hsp70 at 1 uM after 36 hrs by Western blot analysis; assay type: cell-based
Summary of the method: (§1)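 Panc-1 cells treated 36 h; total protein lysate with protease/phosphatase inhibitors; equal protein by BCA on SDS-PAGE, PVDF, Western blot for Hsp70 and Akt, β-actin loading control; AT13387 reference.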

[4] = target: T1, Heat shock protein HSP 90-alpha; assay: Inhibition of HSP90alpha in human PANC1 cells assessed as akt degradation at 1 uM after 36 hrs by Western blot analysis; assay type: cell-based; summary of the method: as §1
Homo sapiens = species on record: Homo sapiens; assay: Selectivity ratio of IC50 for inhibition of human recombinant HSP90alpha expressed in Escherichia coli by fluorescence polarization assay to IC50 for inhibition of GRP94 (unknown origin)
Endoplasmin [5] = target: Endoplasmin (Homo sapiens, UniProt P14625); assay: Binding affinity to GRP94 N-domain (unknown origin)
Endoplasmin (Homo sapiens, UniProt P14625), sequence (P14625 whole entry): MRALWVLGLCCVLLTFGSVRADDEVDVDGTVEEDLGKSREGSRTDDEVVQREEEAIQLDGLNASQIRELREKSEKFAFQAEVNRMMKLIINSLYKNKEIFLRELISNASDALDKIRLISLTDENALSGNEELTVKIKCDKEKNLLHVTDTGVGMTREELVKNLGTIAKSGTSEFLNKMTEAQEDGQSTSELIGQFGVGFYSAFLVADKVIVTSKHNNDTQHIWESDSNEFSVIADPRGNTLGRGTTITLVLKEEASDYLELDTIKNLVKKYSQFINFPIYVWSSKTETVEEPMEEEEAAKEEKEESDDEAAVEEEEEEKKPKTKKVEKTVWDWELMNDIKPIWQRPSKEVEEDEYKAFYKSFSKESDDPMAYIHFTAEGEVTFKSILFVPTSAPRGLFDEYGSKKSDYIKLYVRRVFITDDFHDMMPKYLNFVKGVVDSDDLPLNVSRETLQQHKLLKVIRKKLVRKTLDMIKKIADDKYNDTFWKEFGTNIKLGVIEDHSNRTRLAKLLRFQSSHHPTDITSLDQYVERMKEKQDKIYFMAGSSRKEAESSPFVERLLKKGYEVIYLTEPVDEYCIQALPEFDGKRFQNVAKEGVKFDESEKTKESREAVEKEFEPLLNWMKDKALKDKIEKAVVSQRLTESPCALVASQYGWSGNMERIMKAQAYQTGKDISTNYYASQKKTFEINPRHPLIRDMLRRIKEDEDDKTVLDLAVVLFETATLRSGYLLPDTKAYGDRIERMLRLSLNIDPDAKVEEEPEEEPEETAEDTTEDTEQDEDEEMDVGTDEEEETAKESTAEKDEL

[6] = target: T1, Heat shock protein HSP 90-alpha; assay: Inhibition of human recombinant HSP90alpha expressed in Escherichia coli by fluorescence polarization assay
[7] = target: T1, Heat shock protein HSP 90-alpha; assay: Inhibition of FITC-geldanamycin binding to HSP90alpha (unknown origin) incubated for 5 hrs by fluorescence polarization assay
Endoplasmin [8] = target: Endoplasmin (Canis lupus familiaris, UniProt P41148); assay: Inhibition of FITC-geldanamycin binding to canine GRP94 incubated for 5 hrs by fluorescence polarization assay
Endoplasmin (Canis lupus familiaris, UniProt P41148), sequence (P41148 whole entry): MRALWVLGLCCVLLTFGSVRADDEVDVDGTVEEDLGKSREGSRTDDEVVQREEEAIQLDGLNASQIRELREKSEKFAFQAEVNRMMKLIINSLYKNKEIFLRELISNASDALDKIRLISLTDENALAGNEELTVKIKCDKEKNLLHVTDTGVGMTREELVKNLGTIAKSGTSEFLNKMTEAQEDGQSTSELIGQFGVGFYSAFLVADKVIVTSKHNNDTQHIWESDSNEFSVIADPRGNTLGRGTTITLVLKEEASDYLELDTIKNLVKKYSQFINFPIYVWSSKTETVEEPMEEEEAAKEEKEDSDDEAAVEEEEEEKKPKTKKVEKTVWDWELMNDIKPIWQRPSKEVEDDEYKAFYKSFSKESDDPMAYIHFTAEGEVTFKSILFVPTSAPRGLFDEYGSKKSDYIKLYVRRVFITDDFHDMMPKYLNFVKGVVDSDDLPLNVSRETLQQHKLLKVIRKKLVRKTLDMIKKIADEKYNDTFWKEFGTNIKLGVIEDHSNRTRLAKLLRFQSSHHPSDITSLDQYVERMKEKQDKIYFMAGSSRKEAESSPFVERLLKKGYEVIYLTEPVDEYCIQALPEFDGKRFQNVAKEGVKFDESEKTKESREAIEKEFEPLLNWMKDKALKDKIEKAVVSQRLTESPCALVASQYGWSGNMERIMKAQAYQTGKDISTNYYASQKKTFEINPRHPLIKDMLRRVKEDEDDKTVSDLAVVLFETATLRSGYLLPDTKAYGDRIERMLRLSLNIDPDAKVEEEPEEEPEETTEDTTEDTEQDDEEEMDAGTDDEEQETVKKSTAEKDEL

Structure (SMILES) | inhibition (Canis lupus familiaris) | pIC50 [1] | inhibition (INH) [2] | other results
CCc1ccccc1-c1ccc(N[C@H]2CC[C@H](O)CC2)c(C(N)=O)c1 | 92% | 5.69 | Not Active | –
Cc1ccc(-c2ccc(N[C@H]3CC[C@H](O)CC3)c(C(N)=O)c2)cc1 | 100% | 6.47 | Not Active | –
NC(=O)c1cc(-c2ccccc2Cl)ccc1N[C@H]1CC[C@H](O)CC1 | 100% | 5.57 | Not Active | –
CC(C)c1ccc(-c2ccc(NC3CCCC3)c(C(N)=O)c2)cc1 | 89% | 5.51 | Not Active | –
CC(C)c1ccc(-c2ccc(NC3CCN(C(=O)CN)CC3)c(C(N)=O)c2)cc1 | 100% | 6.68 | Not Active | –
CC(C)C[C@H](N)C(=O)N1CCC(Nc2ccc(-c3ccc(C(C)C)cc3)cc2C(N)=O)CC1 | 89% | 6.32 | Not Active | –
Cc1ccc(-c2ccc(N[C@H]3CC[C@H](O)CC3)c(C(N)=O)c2)c(C)c1 | 91% | 5.91 | Not Active | –
CC(N)C(=O)N1CCC(Nc2ccc(-c3ccc(C(C)C)cc3)cc2C(N)=O)CC1 (stereo unspecified) | 88% | 6.43 | Not Active | –
NC(=O)c1cc(-c2c(Cl)cccc2Cl)ccc1N[C@H]1CC[C@H](O)CC1 | 100% | 6.85 | Not Active | –
CC(C)c1ccc(-c2ccc(NC3CCNCC3)c(C(N)=O)c2)cc1 | 100% | 6.33 | Not Active | –
CC(C)c1ccc(-c2ccc(NC3CCN(C(=O)C(N)C(C)C)CC3)c(C(N)=O)c2)cc1 (stereo unspecified) | 91% | 6.35 | Not Active | –
Cc1ccccc1-c1ccc(N[C@H]2CC[C@H](O)CC2)c(C(N)=O)c1 | 90% | 5.74 | Not Active | –
NC(=O)c1cc(-c2ccccc2)ccc1N[C@H]1CC[C@H](O)CC1 | 93% | 5.56 | Not Active | –
CC(C)c1cc(C(=O)N2Cc3ccc(CN4CCN(C)CC4)cc3C2)c(O)cc1O [ONALESPIB] | 100% | 7.70 | – | IC50 (Heat shock protein HSP90): 22 nM; inhibition (INH) [3]: Active; inhibition (INH) [4]: Active
COc1ccccc1-c1ccc(N[C@H]2CC[C@H](O)CC2)c(C(N)=O)c1 | 89% | 4.94 | Not Active | –
Cc1cc(C)cc(-c2ccc(N[C@H]3CC[C@H](O)CC3)c(C(N)=O)c2)c1 | 72% | 4.71 | Not Active | –
CC(C)c1ccc(-c2ccc(N[C@H]3CCOC3)c(C(N)=O)c2)cc1 | 95% | 6.89 | Not Active | –
CC(C)c1ccc(-c2ccc(NC3CCN(C(=O)CCCCCN)CC3)c(C(N)=O)c2)cc1 | 100% | 6.82 | Not Active | –
CC(C)(C)c1ccc(-c2ccc(N[C@H]3CC[C@H](O)CC3)c(C(N)=O)c2)cc1 | 100% | 6.10 | Not Active | –
NC(=O)c1cc(-c2cc(Cl)cc(Cl)c2)ccc1N[C@H]1CC[C@H](O)CC1 | 66% | 4.61 | Not Active | –
Cc1cc(C)c(-c2ccc(N[C@H]3CC[C@H](O)CC3)c(C(N)=O)c2)c(C)c1 | 100% | 5.95 | Not Active | –
CCc1ccc(-c2ccc(N[C@H]3CC[C@H](O)CC3)c(C(N)=O)c2)cc1 | 100% | 8.15 | Not Active | –
C#CCCCn1cnc(N)c2nc(Sc3ccc(C)cc3C)nc1-2 | – | – | – | Ratio IC50 (Homo sapiens): > 21; pIC50 (Endoplasmin [5]): 4.93; pIC50 [6]: < 3.60
NC(=O)c1cc(-c2cccc(Cl)c2Cl)ccc1N[C@H]1CC[C@H](O)CC1 | 100% | 6.51 | Not Active | –

Structure (SMILES) | inhibition (Canis lupus familiaris) | pIC50 [1] | inhibition (INH) [2] | other results
CC(C)c1ccc(-c2ccc(NCC3CCCCC3)c(C(N)=O)c2)cc1 | inactive | – | Not Active | –
Cc1cccc(-c2ccc(N[C@H]3CC[C@H](O)CC3)c(C(N)=O)c2)c1C | 81% | 6.34 | Not Active | –
NC(=O)c1cc(-c2cccc3ccccc23)ccc1N[C@H]1CC[C@H](O)CC1 | 0% | – | Not Active | –
COC(=O)c1c(O)cc(O)c(Cl)c1CCC(=O)NC1=CC(=O)C(OC)=CC1=O | – | – | – | pKd [7]: 6.06; pKd (Endoplasmin [8]): 6.28
CCOc1ccc(-c2ccc(N[C@H]3CC[C@H](O)CC3)c(C(N)=O)c2)cc1 | 100% | 6.31 | Not Active | –
NC(=O)c1cc(-c2ccc(-n3cccc3)cc2)ccc1N[C@H]1CC[C@H](O)CC1 | 0% | – | Not Active | –
COc1cccc(-c2ccc(N[C@H]3CC[C@H](O)CC3)c(C(N)=O)c2)c1 | 100% | 5.32 | Not Active | –
CC(C)c1ccc(-c2ccc(NC3CCOCC3)c(C(N)=O)c2)cc1 | 100% | 7.14 | Not Active | –
NC(=O)c1cc(-c2ccc(Cl)c(Cl)c2)ccc1N[C@H]1CC[C@H](O)CC1 | 100% | 6.22 | Not Active | –
CC(=O)N1CCC(Nc2ccc(-c3ccc(C(C)C)cc3)cc2C(N)=O)CC1 | 100% | 7.26 | Not Active | –
Cc1ccc(-c2ccc(N[C@H]3CC[C@H](O)CC3)c(C(N)=O)c2)cc1C | 100% | 6.15 | Not Active | –
CC[C@H](C)[C@H](N)C(=O)N1CCC(Nc2ccc(-c3ccc(C(C)C)cc3)cc2C(N)=O)CC1 | 92% | 6.33 | Not Active | –
CCCc1ccc(-c2ccc(N[C@H]3CC[C@H](O)CC3)c(C(N)=O)c2)cc1 | 100% | 7.28 | Not Active | –
NC(=O)c1cc(-c2ccc(Cl)cc2)ccc1N[C@H]1CC[C@H](O)CC1 | 100% | 6.77 | Not Active | –
CC(C)c1ccc(-c2ccc(NC3CCN(C(=O)CCN)CC3)c(C(N)=O)c2)cc1 | 96% | 6.66 | Not Active | –
NC(=O)c1cc(-c2cccc(Cl)c2)ccc1N[C@H]1CC[C@H](O)CC1 | 100% | 5.69 | Not Active | –
CC(C)CNc1ccc(-c2ccc(C(C)C)cc2)cc1C(N)=O | 96% | 5.63 | Not Active | –
Cc1cccc(-c2ccc(N[C@H]3CC[C@H](O)CC3)c(C(N)=O)c2)c1 | 100% | 5.94 | Not Active | –
Cc1cccc(C)c1-c1ccc(N[C@H]2CC[C@H](O)CC2)c(C(N)=O)c1 | 100% | 5.85 | Not Active | –
COc1ccc(-c2ccc(N[C@H]3CC[C@H](O)CC3)c(C(N)=O)c2)cc1 | 100% | 6.30 | Not Active | –
NC(=O)c1cc(-c2ccc3ccccc3c2)ccc1N[C@H]1CC[C@H](O)CC1 | 75% | 4.90 | Not Active | –
CC(C)c1ccc(-c2ccc(NC3CCCCC3)c(C(N)=O)c2)cc1 | 97% | 6.43 | Not Active | –
COCCNc1ccc(-c2ccc(C(C)C)cc2)cc1C(N)=O | 96% | 6.03 | Not Active | –
CC1(C)CC(=O)c2c(C(F)(F)F)nn(-c3ccc(C(N)=O)c(N[C@H]4CC[C@H](O)CC4)c3)c2C1 [SNX-2112] | 100% | 7.01 | – | –
